Data from publication PMC6852796 (Asian Pacific Journal of Cancer Prevention : APJCP, 2019).
“And” between values parts separate entries of the source, which are not always exact repeats. Equal entries are not always repeated.

Key:
[1] = NOS related cytotoxicity, SRB viability of RAW 264.7; format: cell-based, murine; details: mouse, RAW 264.7 macrophages
Summary of the method: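 RAW 264.7 macrophages were maintained in high-glucose DMEM with 10% FBS and penicillin/streptomycin/[…] at 37 °C in humidified 5% CO2. The test compound's effect on their viability was measured by sulforhodamine B colorimetric staining, run alongside the LPS-stimulated nitrite assay.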

[2] = Selective cytotoxicity SRB assay, periodontal fibroblasts; format: cell-based; details: human, primary periodontal ligament fibroblasts (PDL), noncancerous
Summary of the method: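 Primary human periodontal fibroblasts served as a noncancerous counter-screen for selective cytotoxicity. […] Assays were run in triplicate and reported as mean ± SD (n=3).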

[3] = tested on: LPS-induced nitric oxide production in RAW 264.7 macrophages; test: Anti-inflammatory; format: cell-based, murine; details: Mus musculus, RAW264.7, 24 h, read-out: NOS-IC50 value
Summary of the method: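 Cells (2 x 10^5/well) were exposed to test compound (5-200 μg/mL) plus LPS 10 μg/mL for 24 h. Medium was mixed 1:1 with Griess reagent (1% sulfanilamide in 5% phosphoric acid; 0.1% naphthylethylenediamine-HCl) for 10 min at RT. A550 was read and nitrite taken from a sodium nitrite standard curve.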

[4] = molecular target: T1, Crude porcine PL type II (pancreatic lipase) (Sus scrofa, UniProt P00591); test: In vitro PL activity spectrophotometric assay; format: biochemical; details: PL-IC50 value, p-NPB substrate, 37 °C
T1 sequence (P00591 1-450): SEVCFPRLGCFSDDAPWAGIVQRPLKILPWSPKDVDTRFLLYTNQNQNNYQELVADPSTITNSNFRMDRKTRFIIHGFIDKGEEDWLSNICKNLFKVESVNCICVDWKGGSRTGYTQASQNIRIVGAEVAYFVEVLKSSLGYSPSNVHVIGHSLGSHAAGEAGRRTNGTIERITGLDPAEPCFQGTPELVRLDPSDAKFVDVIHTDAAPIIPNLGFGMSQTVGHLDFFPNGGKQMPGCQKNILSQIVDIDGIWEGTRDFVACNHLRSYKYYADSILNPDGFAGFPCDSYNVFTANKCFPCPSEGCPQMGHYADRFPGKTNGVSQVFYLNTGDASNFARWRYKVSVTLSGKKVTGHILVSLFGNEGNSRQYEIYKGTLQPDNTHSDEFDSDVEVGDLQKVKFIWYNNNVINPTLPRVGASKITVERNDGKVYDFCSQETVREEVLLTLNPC

[5] = Glycation related cytotoxicity: test compound only, no MGO; format: cell-based, murine; details: mouse, RAW 264.7 macrophages
[6] = tested on: RAW 264.7 murine macrophages; test: as above; format: cell-based; details: RAW264.7, in absence of MGO, 48 hr, SRB
[7] = tested on: Methylglyoxal induced cytotoxicity in RAW264.7 murine macrophages; test: Antiglycation determination via methylglyoxal induced cytotoxicity; format: cell-based; details: RAW264.7, MGO 300 µM, 48 hr, SRB

IC50 [3] | IC50 [4] | Structure (SMILES) | IC50 at 24 h [1] | IC50 at 72 h [2] | IC50 at 48 h [5] | Glycation related Cytotox.-IC50 value [6] | IC50 ([6]; read-out: Glycation related Cytotox.-IC50 value) | Glycation-IC50 value [7] | IC50 ([7]; read-out: Glycation-IC50 value)
29.8 µM and 12.2 µg/mL | 74.7 µM and 69.6 µM | CCCCc1ccc(Nc2c(F)cc3c(=O)c(C(=O)O)cn(C4CC4)c3c2N)cc1 [4b, 8-amino-7-(4-butyl-phenylamino)-1-cyclopropyl-6-fluoro-4-oxo-1,4-dihydro-quinoline-3-carboxylic acid] | > 200 µg/mL | 407 µM and 167 µg/mL | 8.51 µM and 3.5 µg/mL | – | – | – | –
60 µM and 22.9 µg/mL | 22.3 µM and 23.9 µM | CCc1ccc(Nc2c(F)cc3c(=O)c(C(=O)O)cn(C4CC4)c3c2N)cc1 [4a, 8-amino-1-cyclopropyl-7-(4-ethyl-phenylamino)-6-fluoro-4-oxo-1,4-dihydro-quinoline-3-carboxylic acid] | > 200 µg/mL | 37.1 µM and 14.2 µg/mL | 3.05 µM and 1.2 µg/mL | – | – | – | –
51.5 µM and 20.2 µg/mL | 95.5 µM and 95.6 µM | CCc1ccc(-n2nnc3c4c(cc(F)c32)c(=O)c(C(=O)O)cn4C2CC2)cc1 [5a, 9-cyclopropyl-3-(4-ethyl-phenyl)-4-fluoro-6-oxo-6,9-dihydro-3H-[1,2,3]triazolo[4,5-h]quinoline-7-carboxylic acid] | > 200 µg/mL | 155 µM and 60.8 µg/mL | 84.1 µM and 33 µg/mL | – | – | – | –
10.5 µg/mL and 23.8 µM | 23.1 µM and 23.2 µM | CCCCc1ccc(Nc2c(F)cc3c(=O)c(C(=O)O)cn(C4CC4)c3c2[N+](=O)[O-])cc1 [3b, 7-(4-butyl-phenylamino)-1-cyclopropyl-6-fluoro-8-nitro-4-oxo-1,4-dihydro-quinoline-3-carboxylic acid] | 144 µg/mL and 327 µM | 416 µM and 183 µg/mL | – | – | – | – | –
309 µM and 127 µg/mL | 21.6 µM | CCc1ccc(Nc2c(F)cc3c(=O)c(C(=O)O)cn(C4CC4)c3c2[N+](=O)[O-])cc1 [3a, 1-cyclopropyl-7-(4-ethyl-phenylamino)-6-fluoro-8-nitro-4-oxo-1,4-dihydro-quinoline-3-carboxylic acid] | > 200 µg/mL | 437 µM and 180 µg/mL | 437 µM and 180 µg/mL | – | – | – | –
212 µM and 75.9 µg/mL | – | COc1ccc2c(c1)c(CC(=O)O)c(C)n2C(=O)c1ccc(Cl)cc1 [Indomethacin, reference compound] | > 200 µg/mL | – | – | – | – | – | –
98.8 µM and 41.5 µg/mL | 88.6 µM and 88.7 µM | CCCCc1ccc(-n2nnc3c4c(cc(F)c32)c(=O)c(C(=O)O)cn4C2CC2)cc1 [5b, 3-(4-butyl-phenyl)-9-cyclopropyl-4-fluoro-6-oxo-6,9-dihydro-3H-[1,2,3]triazolo[4,5-h]quinoline-7-carboxylic acid] | > 200 µg/mL | 42.5 µM and 17.9 µg/mL | 161 µM and 67.7 µg/mL | – | – | – | –
– | – | N=C(N)NN [Aminogaunidine, Aminoguanidine, reference compound] | – | – | – | (596.62±148.8 µg/mL ) | 5390 ± 1350 µM | (0.34±0.0 µg/mL) | 3.1 ± 0.35 µM
